Source: ChEMBL document CHEMBL3621156, “Discovery of Novel Isatin-Based p53 Inducers” (ACS Med Chem Lett, 2015)
Calls of active or inactive are those of the source. The calls are words filed in the database; no cut-off is given here.

Key:
[1] = Chemical stability of the compound assessed as compound hydrolysis at 50 uM in HEPES buffer incubated for 12 hrs at pH 7.5 at 37 degC by UV-visible spectrometry; type: physicochemical; details: pH 7.5, 12 h
Summary of the method: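 Hydrolysis followed by UV−vis spectrometry after incubation for 12 h at pH 7.5 and 37 °C.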

[2] = Chemical stability of the compound assessed as compound hydrolysis at 50 uM in Opti-Mem solution incubated for 12 hrs at pH 7.5 at 37 degC by UV-visible spectrometry; type: physicochemical; details: buffer, pH 7.5, 12 h
[3] = tested on: U2OS; assay: Cytotoxicity against human U2OS cells expressing p53 assessed as number of cells by Hoechst stain staining relative to Nutlin-3; type: functional
Summary of the method: (§1)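 p53+ and p53− cells treated, then Hoechst-stained; surviving cells counted. The value is the ratio of compound effect to Nutlin-3 effect, which is set as 1.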

[4] = tested on: U2OS; assay: Activation of p53 in human U2OS cells assessed as increase of MDM2 expression at 2.5 uM after 12 hrs by Western blotting; type: cell-based
[5] = tested on: U2OS; assay: Activation of p53 in human U2OS cells expressing EGFP assessed as increase of EGFP expression at 2.5 uM after 48 hrs relative to Nutlin-3; type: cell-based
Summary of the method: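 U2OS-pLV cells carrying an integrated p53-responsive EGFP reporter; compounds at 2.5 μM for 48 h. Read-out is the percentage of EGFP-positive cells, counted by high-content screening. The value is the ratio to the response with Nutlin-3, which is set as 1.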

[6] = tested on: U2OS; assay: Cytotoxicity against human p53 deficient U2OS cells assessed as number of cells by Hoechst stain staining relative to Nutlin-3; type: functional; summary of the method: as §1
[7] = molecular target: Cellular tumor antigen p53 (Homo sapiens) (UniProt P04637); assay: Stabilization of p53 in human U2OS cells assessed as intracellular p53 level at 0.5 uM after 12 hrs by Western blotting; type: cell-based
[8] = tested on: U2OS; assay: Activation of p53 in human U2OS cells assessed as increase of MDM2 expression at 0.5 uM after 12 hrs by Western blotting; type: cell-based

Cellular tumor antigen p53 (Homo sapiens), sequence (P04637 whole entry, looked up): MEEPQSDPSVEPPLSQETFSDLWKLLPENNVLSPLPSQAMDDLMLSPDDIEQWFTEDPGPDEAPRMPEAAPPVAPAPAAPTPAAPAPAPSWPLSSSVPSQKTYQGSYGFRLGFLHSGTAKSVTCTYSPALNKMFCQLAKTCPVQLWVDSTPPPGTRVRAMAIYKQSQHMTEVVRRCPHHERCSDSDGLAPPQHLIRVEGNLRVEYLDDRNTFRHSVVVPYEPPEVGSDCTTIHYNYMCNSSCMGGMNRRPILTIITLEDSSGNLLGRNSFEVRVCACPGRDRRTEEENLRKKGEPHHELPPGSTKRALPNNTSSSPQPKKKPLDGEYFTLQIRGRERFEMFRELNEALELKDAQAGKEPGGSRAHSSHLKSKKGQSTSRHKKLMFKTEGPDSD

With `O=C1C(=O)N(CN2CCN(c3ccccc3)CC2)c2ccccc21` the Stability [1] was “Unstable” and the Stability [2] was “Unstable”.

With `O=C(NCc1ccccc1)c1ccc(/N=C2\C(=O)N(CN3CCN(c4ccccc4)CC3)c3ccccc32)cc1` the Ratio [3] was 0.22, the Activity [4] was “inactive” and the Ratio [5] was 3.9. The Ratio [6] was 0.4.

In the case of `C[C@H](NC(=O)c1ccc(/N=C2\C(=O)N(CN3CCN(Cc4ccccc4)CC3)c3ccccc32)cc1)c1ccccc1`, the Ratio [3] is reported as 0.04, the Ratio [5] is reported as 8.7 and the Ratio [6] is reported as 0.27.

Molecule `O=C(NCc1ccccc1)c1ccc(/N=C2\C(=O)N(CN3CCC(Cc4ccccc4)CC3)c3ccccc32)cc1` has a Ratio [3] of 0.14, a Ratio [5] of 4.9 and a Ratio [6] of 0.32.

In the case of `COc1ccc(C2=N[C@@H](c3ccc(Cl)cc3)[C@@H](c3ccc(Cl)cc3)N2C(=O)N2CCNC(=O)C2)c(OC(C)C)c1`, the Activity [4] is reported as “inactive”.

Molecule `CN(Cc1ccccc1)CN1C(=O)/C(=N\c2ccc(C(=O)NCc3ccccc3)cc2)c2ccccc21` has a Ratio [3] of 0.14, a Ratio [5] of 3.1 and a Ratio [6] of 0.41.

In the case of `O=C(NCc1ccccc1)c1ccc(/N=C2\C(=O)N(CN3CCN(c4ccccc4F)CC3)c3ccccc32)cc1`, the Ratio [3] is reported as 0.11, the Ratio [5] is reported as 3.6 and the Ratio [6] is reported as 0.24.

In the case of `COc1cccc2c1C(=O)c1c(O)c3c(c(O)c1C2=O)C[C@@](O)(C(=O)CO)C[C@@H]3O[C@H]1C[C@H](N)[C@H](O)[C@H](C)O1`, the Activity [7] is reported as “Active” and the Activity [8] is reported as “inactive”.

In the case of `O=C1Nc2ccccc2/C1=N/c1ccc(C(=O)NCc2ccccc2)cc1`, the Stability [1] is reported as “Unstable” and the Stability [2] is reported as “Unstable”.

Work on `O=C(NCc1ccccc1)c1ccc(/N=C2\C(=O)N(CN3CCN(Cc4ccccc4)CC3)c3ccccc32)cc1` yielded a Ratio [3] of 0.1, a Ratio [5] of 4.2 and a Ratio [6] of 0.19.
